In the M2OR odorant receptor database:
Changes are numbered by the printed parent chain.

Molecular target: T1, OR9Q1 (Homo sapiens) (UniProt Q8NGQ5)
T1 sequence (whole entry): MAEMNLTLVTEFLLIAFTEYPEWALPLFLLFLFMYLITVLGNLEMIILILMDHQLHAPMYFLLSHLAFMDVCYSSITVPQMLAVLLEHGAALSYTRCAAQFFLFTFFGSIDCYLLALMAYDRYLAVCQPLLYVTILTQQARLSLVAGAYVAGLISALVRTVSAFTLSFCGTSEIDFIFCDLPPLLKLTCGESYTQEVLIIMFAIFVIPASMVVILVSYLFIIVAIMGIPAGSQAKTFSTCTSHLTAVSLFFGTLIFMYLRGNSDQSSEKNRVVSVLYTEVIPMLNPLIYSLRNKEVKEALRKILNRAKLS
Settings: stereoisomer not certain
Method in brief: (§1)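 Whether a receptor–molecule pair is responsive (active) rests on the original authors' judgment that its measured signal was statistically different from baseline. Pairs without that judgment are non-responsive (inactive). Sources used varied assay methods, commonly transient luciferase assays in mammalian cell lines.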
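Note: active if original authors judged signal statistically different from baseline.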

Odorant receptor agonist call, inactive:
CC1CCCCCCCCCCCCC(=O)C1 (configuration not stated), CCC(S)C(C)CO (configuration not stated), CC(CO)CS (configuration not stated), Cc1cnc(C)c(C)n1, CCCCC(S)C(C)CO (configuration not stated), CC1=NC(C)C(C)S1 (configuration not stated), CCCCCC(S)C(C)CO (configuration not stated), CCCCCCC=CCCC=O, CC1=C(O)C(=O)OC1C (configuration not stated), CCCCCC(=O)C(C)C(C)=O (configuration not stated), CC1=C(O)C(=O)C(C)O1 (configuration not stated), CCCC(S)CCOC(C)=O (configuration not stated), CCC1OC(C)=C(O)C1=O (configuration not stated), CC(=O)c1c(C)c([N+](=O)[O-])c(C(C)(C)C)c([N+](=O)[O-])c1C, CCC1OC(=O)C(O)=C1C (configuration not stated)

System: T2, OR9Q1 A83T
T2 sequence (whole entry): T1 sequence (whole entry) with A83T
Settings: stereoisomer not certain
Method in brief: as §1

Odorant receptor agonist call, inactive:
Cc1cnc(C)c(C)n1, CC1=NC(C)C(C)S1 (configuration not stated), CCCCCCC=CCCC=O, CC1=C(O)C(=O)OC1C (configuration not stated), CC1=C(O)C(=O)C(C)O1 (configuration not stated), CCCC(S)CCOC(C)=O (configuration not stated), CCC1OC(C)=C(O)C1=O (configuration not stated), CCC1OC(=O)C(O)=C1C (configuration not stated)

Molecular target: T3, OR9Q2 (Homo sapiens) (UniProt Q8NGE9)
T3 sequence (whole entry): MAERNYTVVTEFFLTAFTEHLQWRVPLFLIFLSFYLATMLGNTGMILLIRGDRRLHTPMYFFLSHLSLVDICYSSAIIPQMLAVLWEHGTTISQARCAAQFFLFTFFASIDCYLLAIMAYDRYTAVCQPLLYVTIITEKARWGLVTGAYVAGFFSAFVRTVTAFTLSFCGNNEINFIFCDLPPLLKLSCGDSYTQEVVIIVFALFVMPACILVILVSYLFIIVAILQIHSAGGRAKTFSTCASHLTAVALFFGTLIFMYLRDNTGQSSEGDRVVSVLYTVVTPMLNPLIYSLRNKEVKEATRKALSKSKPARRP
Settings: stereoisomer not certain
Method in brief: as §1

Odorant receptor agonist call, inactive:
CC1CCCCCCCCCCCCC(=O)C1 (configuration not stated), CCC(S)C(C)CO (configuration not stated), CC(CO)CS (configuration not stated), Cc1cnc(C)c(C)n1, CCCCC(S)C(C)CO (configuration not stated), CC1=NC(C)C(C)S1 (configuration not stated), CCCCCC(S)C(C)CO (configuration not stated), CCCCCCC=CCCC=O, CC1=C(O)C(=O)OC1C (configuration not stated), CCCCCC(=O)C(C)C(C)=O (configuration not stated), CC1=C(O)C(=O)C(C)O1 (configuration not stated), CCCC(S)CCOC(C)=O (configuration not stated), CCC1OC(C)=C(O)C1=O (configuration not stated), CC(=O)c1c(C)c([N+](=O)[O-])c(C(C)(C)C)c([N+](=O)[O-])c1C, CCC1OC(=O)C(O)=C1C (configuration not stated)

System: T4, OR9Q2 C179R
T4 sequence (whole entry): T3 sequence (whole entry) with C179R
Settings: stereoisomer not certain
Method in brief: as §1

Odorant receptor agonist call, inactive:
Cc1cnc(C)c(C)n1, CC1=NC(C)C(C)S1 (configuration not stated), CCCCCCC=CCCC=O, CC1=C(O)C(=O)OC1C (configuration not stated), CC1=C(O)C(=O)C(C)O1 (configuration not stated), CCCC(S)CCOC(C)=O (configuration not stated), CCC1OC(C)=C(O)C1=O (configuration not stated), CCC1OC(=O)C(O)=C1C (configuration not stated)

Molecular target: T5, Or10j5 (Mus musculus) (UniProt Q62007)
T5 sequence (whole entry): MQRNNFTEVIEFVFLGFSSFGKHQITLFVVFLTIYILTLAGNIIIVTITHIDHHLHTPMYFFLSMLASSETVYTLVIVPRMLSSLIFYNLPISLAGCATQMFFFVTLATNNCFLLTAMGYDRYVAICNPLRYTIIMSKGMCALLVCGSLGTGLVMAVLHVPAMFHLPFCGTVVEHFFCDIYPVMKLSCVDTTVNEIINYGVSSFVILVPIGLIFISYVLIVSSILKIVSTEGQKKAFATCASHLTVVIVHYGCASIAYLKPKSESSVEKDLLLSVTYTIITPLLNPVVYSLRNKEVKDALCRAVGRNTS
Settings: stereoisomer not certain
Method in brief: as §1

Odorant receptor agonist call, inactive:
CCCCCCCO, CCCCCCO, CC(C)=CCCC(C)=CCO, CCCC(C)=O, CCCCCCCCCCC(=O)O, CCCCC(=O)O, O=C(O)CCCCCCCCCCCBr, CCCCCCCCCCCO, CCCCCCCCCCCC(=O)O, O=C(O)CCCCCCCCCC(=O)O, O=C(O)CCCCCCCCCCBr, CCCCOC(=O)CCC, O=C([O-])CCCCCCC(=O)[O-].[H+].[H+], CCCCCCCCCC(=O)[O-].[H+], O=C([O-])CCCCC(=O)[O-].[H+].[H+], CCCCC=O, O=C([O-])CCCCCCCC(=O)[O-].[H+].[H+], CCCCCCCCCCCC=O, O=C(O)CCCCCCCCCBr, CCCCCCCCCO

Odorant receptor agonist call, active:
CCCCCCCC(=O)[O-].[H+]
